Data on 55 molecules can be found in ChEMBL document CHEMBL3297646, “Structure-activity relationship study of non-steroidal NPC1L1 ligands identified through cell-based assay using pharmacological chaperone effect as a readout” (Bioorg Med Chem, 2014).

Holding throughout (type): cell-based
In series [1] the target is T1, NPC1-like intracellular cholesterol transporter 1 (Homo sapiens) (UniProt Q9UHC9).
T1 sequence (whole entry): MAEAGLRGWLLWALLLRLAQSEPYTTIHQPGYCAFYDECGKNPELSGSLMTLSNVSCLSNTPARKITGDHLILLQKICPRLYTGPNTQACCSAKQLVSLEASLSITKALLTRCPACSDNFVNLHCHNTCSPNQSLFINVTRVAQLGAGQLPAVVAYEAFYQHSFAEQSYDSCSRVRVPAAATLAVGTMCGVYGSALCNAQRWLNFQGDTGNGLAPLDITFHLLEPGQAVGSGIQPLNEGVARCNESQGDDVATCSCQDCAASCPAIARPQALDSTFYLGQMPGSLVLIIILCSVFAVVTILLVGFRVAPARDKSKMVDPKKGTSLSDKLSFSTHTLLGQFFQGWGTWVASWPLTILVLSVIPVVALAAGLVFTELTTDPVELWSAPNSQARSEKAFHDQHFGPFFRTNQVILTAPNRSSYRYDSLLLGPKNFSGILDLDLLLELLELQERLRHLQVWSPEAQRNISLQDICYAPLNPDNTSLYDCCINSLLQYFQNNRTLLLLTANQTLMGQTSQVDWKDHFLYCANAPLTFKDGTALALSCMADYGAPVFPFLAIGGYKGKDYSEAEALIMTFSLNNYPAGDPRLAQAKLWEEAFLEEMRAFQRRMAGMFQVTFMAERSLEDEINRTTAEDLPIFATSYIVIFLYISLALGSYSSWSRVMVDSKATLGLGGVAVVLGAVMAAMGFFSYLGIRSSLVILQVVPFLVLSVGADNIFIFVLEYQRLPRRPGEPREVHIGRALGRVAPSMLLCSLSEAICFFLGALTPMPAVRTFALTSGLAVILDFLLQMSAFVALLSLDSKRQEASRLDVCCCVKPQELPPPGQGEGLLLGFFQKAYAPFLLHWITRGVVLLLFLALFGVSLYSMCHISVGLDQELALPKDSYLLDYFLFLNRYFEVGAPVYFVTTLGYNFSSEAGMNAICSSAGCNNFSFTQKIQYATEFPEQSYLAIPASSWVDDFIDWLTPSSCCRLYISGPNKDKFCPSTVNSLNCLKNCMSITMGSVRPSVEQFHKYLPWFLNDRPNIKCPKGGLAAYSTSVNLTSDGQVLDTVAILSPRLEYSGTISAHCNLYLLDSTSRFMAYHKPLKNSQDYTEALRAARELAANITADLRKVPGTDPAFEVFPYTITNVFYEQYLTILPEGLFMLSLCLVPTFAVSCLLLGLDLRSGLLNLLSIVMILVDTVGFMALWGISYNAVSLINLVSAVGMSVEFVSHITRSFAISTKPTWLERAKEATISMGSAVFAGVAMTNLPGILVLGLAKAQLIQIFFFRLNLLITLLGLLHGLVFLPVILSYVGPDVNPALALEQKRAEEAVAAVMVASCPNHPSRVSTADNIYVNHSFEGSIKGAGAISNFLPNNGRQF
In words: Binding affinity to human GFP-tagged NPC1L1 L1072T/L1168I mutant expressed in HEK293 cells assessed as localization to plasma membrane at 30 uM after 24 hrs by fluorescence microscopic analysis. An outline of the steps:
(§1)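 HEK293 cells stably expressing EGFP-tagged NPC1L1 L1072T/L1168I were plated on poly-D-lysine-coated glass-bottomed wells (20 µg/mL in PBS) and grown 24 h. They were then exposed to compound at 10 or 30 µM (0.1% final DMSO) and fixed in 3.7% formaldehyde-PBS. Read-out was % of EGFP signal localized to the plasma membrane.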

Series [2] has as its target T1, NPC1-like intracellular cholesterol transporter 1 (Homo sapiens). The series can be described thus: Binding affinity to human GFP-tagged NPC1L1 L1072T/L1168I mutant expressed in HEK293 cells assessed as localization to plasma membrane at 10 uM after 24 hrs by fluorescence microscopic analysis. An outline of the steps:
as §1

The target is the same in series [3]. The series can be described thus: Binding affinity to human EGFP-tagged full-length NPC1L1 L1072T/L1168I mutant expressed in HEK293 cells assessed as protein stabilization after 24 hrs by fluorescence assay. An outline of the steps:
(§2)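 Steady-state levels of full-length or NTD-deleted NPC1L1 L1072T/L1168I-GFP were measured in stably expressing HEK293 cells treated with compound at 1–30 µM or vehicle. GFP fluorescence in cell lysates was normalized to total protein by bicinchoninic acid assay. Values are expressed as % of vehicle-treated cells.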

Series [4] has the same target. In words: Binding affinity to human EGFP-tagged NTD-deleted NPC1L1 L1072T/L1168I mutant expressed in HEK293 cells assessed as protein stabilization after 24 hrs by fluorescence assay. The method in brief: as §2
The test system of the next series is HEK293. In words: Cytotoxicity against HEK293 cells transfected with human GFP-tagged NPC1L1 L1072T/L1168I mutant at 30 uM. As to conditions: hek293, 30 µM.

Molecules are shown by their SMILES. Active and inactive are the calls of the source. No cut-off for these calls is given here.

For `CCCCn1c(=O)c2ccccc2c2cc(C(=O)N(CCO)CCO)ccc21`, the Activity in series [1] came out at 0%. As to `CCCCn1c(=O)c2c(c3cc(C(=O)NCC)ccc31)CCCCC2`, the figures for the Activity in series [1] and in series [2] were 28% and 0%, respectively. In the case of `CCCCn1c(=O)c2c(c3cc(C(=O)NCCC)ccc31)CCCCC2`, the Activity in series [1] amounted to 36%; in series [2], 0%. As for `CCN(CC)C(=O)c1ccc2c(c1)c1ccccc1c(=O)n2CCCC(=O)N(C)C`, the Activity in series [1] came out at 0%.

Turning to `CCN(CC)C(=O)c1ccc2c(c1)c1ccccc1c(=O)n2Cc1ccc(OC)cc1`, the Activity in series [1] is 18%; in series [2], 0%. Turning to `CCCCn1c(=O)c2ccccc2c2cc(C(=O)NC3CCCC3)ccc21`, the Activity in series [1] is 0%.

With `CCCCn1c(=O)c2c(c3cc(C(=O)NC4CC4)ccc31)CCCCC2`, the Activity in series [1] is 49%; in series [2] it was 3%. Taken in the same sequence, the figures for `CCCCn1c(=O)c2ccccc2c2cc(C(=O)NC3CC3)ccc21` were 55% and 14%. Taken in the same sequence, the figures for `CCCCn1c(=O)c2ccccc2c2cc(C(=O)NC)ccc21` were 24% and 1%. Taken in the same sequence, the figures for `CCCCn1c(=O)c2c(c3cc(C(=O)N4CCCC4)ccc31)CCCCC2` were 33% and 1%. Take `CCCCn1c(=O)c2c(c3cc(C(N)=O)ccc31)CCCCC2`: in series [1], the Activity worked out at 0%. For `CCN(C(=O)c1ccc2c(c1)c1c(c(=O)n2CCOC)CCCCC1)C1CC1`, the Activity in series [1] was found to be 0%. In the case of `CCN(CC)C(=O)c1ccc2[nH]c(=O)c3ccccc3c2c1`, the Activity in series [1] is 0%. Take `CCN(C(=O)c1ccc2c(c1)c1c(c(=O)n2CC)CCCCC1)C1CC1`: the Activity in series [1] was 7%. Also, the outcome in series [3] and in series [4] was Active. `CCN(CC)C(=O)c1ccc2c(c1)c1ccccc1c(=O)n2CC`: the Activity in series [1] is 4%. Turning to `CCCCn1c(=O)c2c(c3cc(C(=O)N(CC)CC)ccc31)CCCCC2`, the figures for the Activity in series [1] and in series [2] were 42% and 14%, respectively.

Consider `CCCCn1c(=O)c2c(c3cc(C(=O)N(CC)CC)ccc31)CCC2`, for which the Activity in series [1] is 15%; in series [2] it was 1%. On to `CCCCN(CCCC)C(=O)c1ccc2c(c1)c1ccccc1c(=O)n2CCCC`, for which the results for the Activity entry (in the series with HEK293; in series [2]) were “Toxic” and 18%, respectively. As for `CCCCn1c(=O)c2c(c3cc(C(=O)NC(C)C)ccc31)CCCCC2`, the Activity was 25% in series [1] and 0% in series [2]. As for `CCCn1c(=O)c2c(c3cc(C(=O)N(CC)C4CC4)ccc31)CCCCC2`, the Activity in series [1] turned out to be 39%; in series [2], 0%.

Take `CCCCn1c(=O)c2ccccc2c2cc(C(=O)NC(C)(C)C)ccc21`: the values for the Activity in series [1] and in series [2] were 41% and 11%, respectively. For the molecule `CCN(CC)C(=O)c1ccc2c(c1)c1ccccc1c(=O)n2CC(=O)O`, in series [1], the Activity is 0%.

`CCN(CC)C(=O)c1ccc2c(c1)c1ccccc1c(=O)n2CC(=O)N(C)C`: in series [1], the Activity amounted to 0%. On to `CCCCn1c(=O)c2ccccc2c2cc(C(=O)N(CCC)CCC)ccc21`, for which the Activity in series [1] was determined as 50%; in series [2], 14%. On to `CCCCn1c(=O)c2ccccc2c2cc(C(=O)N(CC)CC)ccc21`, for which the Activity in series [1] came out at 45%; in series [2], 1%. As to `CCCCn1c(=O)c2c(c3cc(C(=O)N(CC)CC)ccc31)CCCC2`, the Activity in series [1] was found to be 42%; in series [2], 2%.

Turning to `CCCCn1c(=O)c2ccccc2c2cc(C(=O)NC3CCCCC3)ccc21`, the figures for the Activity in series [1] and in series [2] were 11% and 3%, respectively.

As to `CCN(C(=O)c1ccc2c(c1)c1c(c(=O)n2C)CCCCC1)C1CC1`, the Activity in series [1] was found to be 0%. In the case of `CCCCCn1c(=O)c2c(c3cc(C(=O)N(CC)C4CC4)ccc31)CCCCC2`, the Activity in series [1] was found to be 35%; in series [2], 3%. For `CCN(CC)C(=O)c1ccc2c(c1)c1ccccc1c(=O)n2C`, in series [1], the Activity is 0%.

For the molecule `CCCCn1c(=O)c2ccccc2c2cc(C(N)=O)ccc21`, the Activity in series [1] was determined as 0%. Take `CCCCn1c(=O)c2c(c3cc(C(=O)NC4CCCC4)ccc31)CCCCC2`: the results for the Activity in series [1] and in series [2] were 16% and 6%, respectively. Take `CCN(C(=O)c1ccc2c(c1)c1c(c(=O)n2C(C)C)CCCCC1)C1CC1`: the Activity result in the series with HEK293 is “Toxic”; in series [2], 0%. Take `CCCCn1c(=O)c2ccccc2c2cc(C(=O)NCc3ccccc3)ccc21`: the Activity in series [1] is 0%. Same read-out and setting: under `CCCCn1c(=O)c2c(c3cc(C(=O)NC(C)(C)C)ccc31)CCCCC2` stands 1%. Consider `CCCCNC(=O)c1ccc2c(c1)c1c(c(=O)n2CCCC)CCCCC1`, for which the Activity was 18% in series [1] and 0% in series [2].

As for `CCCCn1c(=O)c2c(c3cc(C(=O)NC4CCCCC4)ccc31)CCCCC2`, the Activity in series [1] was determined as 5%; in series [2], 2%. For `CCCC(=O)N1CC2=C(CCCC2)c2cc(C(=O)N(CC)CC)ccc21`, the Activity in series [1] was 1%. `CCN(C(=O)c1ccc2[nH]c(=O)c3c(c2c1)CCCCC3)C1CC1`: in series [1], the Activity turned out to be 0%. For the same molecule, the result in series [3] and in series [4] was Active.

On to `CCN(C(=O)c1ccc2c(c1)c1c(c(=O)n2CCO)CCCCC1)C1CC1`, for which, in series [1], the Activity came to 0%. For `CCCCn1c(=O)c2c(c3cc(C(=O)N(C)C4CC4)ccc31)CCCCC2`, the Activity in series [1] worked out at 21%; in series [2], 1%. With `CCCCn1c(=O)c2ccccc2c2cc(C(=O)N3CCOCC3)ccc21`, in series [1], the Activity amounted to 0%.

Consider `CCCCn1c(=O)c2c(c3cc(C(=O)NCCO)ccc31)CCCCC2`, for which, in series [1], the Activity stood at 0%. For `CCCCn1c(=O)c2ccccc2c2cc(C(=O)N3CCCCC3)ccc21`, the Activity in series [1] was 47%; in series [2] it was 0%. On to `CCCCn1c(=O)c2ccccc2c2cc(C(=O)N(C)C)ccc21`, for which, in series [1], the Activity is 4%. `CCCCn1c(=O)c2ccccc2c2cc(C(=O)NC(C)C)ccc21`: the Activity in series [1] came to 49%; in series [2], 0%. Taken in the same sequence, the figures for `CCCCn1c(=O)c2c(c3cc(C(=O)N(CC)CC)ccc31)CCCCCC2` were 44% and 5%. For the molecule `CCN(CC)C(=O)c1ccc2c(c1)c1ccccc1c(=O)n2CCCC(=O)O`, the Activity in series [1] was determined as 0%. Same read-out and setting: the same measure for `CCCCN1C(=O)c2ccccc2Oc2cc(C(=O)N(CC)CC)ccc21`: 3%; for `CCN(CC)C(=O)c1ccc2c(c1)c1ccccc1c(=O)n2Cc1ccccc1`: 0%. As to `CCCCN1C(=O)CCc2cc(C(=O)N(CC)CC)ccc21`, the Activity in series [1] worked out at 1%. Same read-out and setting: under `CCCCn1c(=O)c2c(c3cc(C(=O)Nc4ccccc4)ccc31)CCCCC2` stands 0%. With `CCN(C(=O)c1ccc2c(c1)c1c(c(=O)n2Cc2ccccc2)CCCCC1)C1CC1`, the Activity in series [1] was determined as 14%; in series [2] it was 0%. With `CCCCn1c(=O)c2c(c3cc(C(=O)NC)ccc31)CCCCC2`, the Activity in series [1] is 23%; in series [2], 0%.

With `CCCCn1c(=O)c2c(c3cc(C(=O)N(C)C)ccc31)CCCCC2`, the Activity in series [1] was 2%.
